Measurements as given in ChEMBL document CHEMBL4364257, “Discovery of novel Bcr-AblT315I inhibitors with flexible linker. Part 1: Confirmation optimization of phenyl-1H-indazol-3-amine as hinge binding moiety” (Eur J Med Chem, 2019).

Experiments:
Bcr/Abl fusion protein [1] = molecular target: Bcr/Abl fusion protein (Homo sapiens, UniProt P00519); assay: Inhibition of wild type BCR/ABL (unknown origin) measured after 60 mins in presence of ATP by ADP-Glo kinase assay; format: protein assay
K562 = assay: Antiproliferative activity against human BCR/ABL positive K562 cells assessed as growth inhibition measured after 48 hrs by MTT assay; format: functional, cell-based; conditions: K562, 48 h
Method in brief: (§1)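 K562 and K562R (T315I) cells grown in RPMI 1640 + 10% FBS; 2500 cells/well seeded, 12 h at 37 °C, 5% CO2, then compounds at indicated final concentrations for 48 h. MTT 0.5 mg/mL final, 4 h at 37 °C; supernatant removed, DMSO added, absorbance at 490 nm. IC50 calculated from inhibition ratios.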

Bcr/Abl fusion protein [2] = molecular target: Bcr/Abl fusion protein (Homo sapiens, UniProt P00519, T315I); assay: Inhibition of BCR/ABL T315I mutant (unknown origin) measured after 60 mins in presence of ATP by ADP-Glo kinase assay; format: protein assay
K-562R = assay: Antiproliferative activity against human K562R cells expressing BCR/ABL T315I mutant assessed as growth inhibition measured after 48 hrs by MTT assay; format: functional, cell-based; method in brief: as §1
HEK293 = assay: Cytotoxicity against human HEK293 cells upto 150 uM measured after 48 hrs by MTT assay; format: cell-based; conditions: hek293, 48 h
Method in brief: (§2)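 Normal human cells (EA.hy926, Hek293) kept in DMEM + 10% FBS; 2500 cells/well, 12 h preincubation at 37 °C, 5% CO2; compound added at indicated final concentrations for 48 h. MTT at 0.5 mg/mL final for 4 h, formazan dissolved in DMSO, absorbance read at 490 nm.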

EA.hy 926 = assay: Cytotoxicity against human EAhy926 cells upto 150 uM measured after 48 hrs by MTT assay; format: cell-based; conditions: ea.hy 926, 48 h; method in brief: as §2
[3] = molecular target: Mitogen-activated protein kinase 14 (Homo sapiens, UniProt Q16539); assay: Inhibition of human recombinant full length N-terminal GST tagged p38alpha expressed in baculovirus infected Sf9 cells using p38 peptide as substrate measured after 60 mins in presence of ATP by ADP-Glo kinase assay
Sequence of Mitogen-activated protein kinase 14 (Q16539 whole entry): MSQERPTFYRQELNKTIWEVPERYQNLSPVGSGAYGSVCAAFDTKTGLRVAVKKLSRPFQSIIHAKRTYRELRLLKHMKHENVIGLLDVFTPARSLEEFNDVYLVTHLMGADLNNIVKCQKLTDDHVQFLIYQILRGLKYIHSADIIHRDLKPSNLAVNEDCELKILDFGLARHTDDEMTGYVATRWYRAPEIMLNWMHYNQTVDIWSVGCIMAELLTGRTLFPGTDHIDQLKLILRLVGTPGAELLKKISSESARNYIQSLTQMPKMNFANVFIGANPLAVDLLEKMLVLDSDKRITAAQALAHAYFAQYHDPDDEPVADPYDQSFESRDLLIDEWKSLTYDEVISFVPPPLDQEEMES
Method in brief: (§3)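 ADP-Glo luminescence format: kinase with substrate/ATP mix and inhibitor in 40 mM Tris pH 7.4, 10 mM MgCl2, 0.1 mg/mL BSA, 1 mM DTT, 60 min at 30 °C. ADP-Glo reagent 40 min at room temperature to stop and deplete ATP, then detection reagent 30 min; luminescence read.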

[4] = molecular target: Proto-oncogene tyrosine-protein kinase Src (Homo sapiens, UniProt P12931); assay: Inhibition of human recombinant full length N-terminal GST tagged SRC expressed in Escherichia coli using KVEKIGEGTYGVVYK-amide as substrate measured after 60 mins in presence of ATP by ADP-Glo kinase assay; method in brief: as §3
Sequence of Proto-oncogene tyrosine-protein kinase Src (P12931 2-536 limits assumed): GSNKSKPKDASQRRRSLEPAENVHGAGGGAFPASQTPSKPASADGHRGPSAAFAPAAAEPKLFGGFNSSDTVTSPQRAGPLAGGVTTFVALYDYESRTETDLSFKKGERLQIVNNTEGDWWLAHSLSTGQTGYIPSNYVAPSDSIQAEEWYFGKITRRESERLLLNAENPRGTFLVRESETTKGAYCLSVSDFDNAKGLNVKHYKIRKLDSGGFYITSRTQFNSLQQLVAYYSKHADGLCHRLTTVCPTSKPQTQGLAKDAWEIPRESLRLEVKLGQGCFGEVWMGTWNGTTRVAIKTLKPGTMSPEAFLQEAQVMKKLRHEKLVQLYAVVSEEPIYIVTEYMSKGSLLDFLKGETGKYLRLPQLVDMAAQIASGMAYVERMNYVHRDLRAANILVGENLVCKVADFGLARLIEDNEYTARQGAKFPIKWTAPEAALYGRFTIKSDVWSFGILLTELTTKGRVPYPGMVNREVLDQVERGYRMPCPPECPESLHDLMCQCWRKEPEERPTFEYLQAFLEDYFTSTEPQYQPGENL

[5] = molecular target: Tyrosine-protein kinase HCK (Homo sapiens, UniProt P08631); assay: Inhibition of human recombinant N-terminal GST tagged HCK (230 to 497 residues) expressed in baculovirus infected Sf9 cells using poly (Glu,Tyr) 4:1 as substrate measured after 60 mins in presence of ATP by ADP-Glo kinase assay; method in brief: as §3
Sequence of Tyrosine-protein kinase HCK (P08631 whole entry, the tested form may be a part): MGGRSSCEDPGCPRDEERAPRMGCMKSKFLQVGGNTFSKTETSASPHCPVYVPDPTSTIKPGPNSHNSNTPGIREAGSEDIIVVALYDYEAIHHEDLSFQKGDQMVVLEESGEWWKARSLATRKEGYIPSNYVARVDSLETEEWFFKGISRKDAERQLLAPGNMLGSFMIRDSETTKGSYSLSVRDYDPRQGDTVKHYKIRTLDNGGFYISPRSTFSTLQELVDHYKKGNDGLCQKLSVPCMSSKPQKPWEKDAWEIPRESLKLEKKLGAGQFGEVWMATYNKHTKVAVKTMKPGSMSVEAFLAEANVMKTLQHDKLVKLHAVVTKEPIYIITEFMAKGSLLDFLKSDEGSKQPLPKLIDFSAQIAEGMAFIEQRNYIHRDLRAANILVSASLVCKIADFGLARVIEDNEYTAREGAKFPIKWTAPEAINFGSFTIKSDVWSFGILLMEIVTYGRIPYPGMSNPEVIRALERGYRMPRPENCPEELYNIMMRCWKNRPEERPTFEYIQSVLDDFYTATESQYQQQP

[6] = molecular target: Bcr/Abl fusion protein (Homo sapiens) (UniProt P00519+P11274); assay: Inhibition of BCR/ABL phosphorylation in human K562 cells measured after 4 hrs by Western blot analysis; format: cell-based
Method in brief: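 K562 cells exposed to DMSO vehicle or drug for 4 h, lysed in SDS sample buffer, BCA-normalized; equal protein run on SDS-PAGE, transferred to PVDF, blocked in 5% milk/TBS-0.1% Tween-20. Probed overnight at 4 °C for Bcr-Abl, p-Bcr-Abl, actin; HRP secondaries 2 h at room temperature; ECL detection.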

Row | SMILES | IC50 (Bcr/Abl fusion protein [1]) [µM] | IC50 (K562) [µM] | IC50 (Bcr/Abl fusion protein [2]) [µM] | also measured
1 | Cc1ccc(C(=O)N2CCN(C(=O)c3ccc(-c4cccc5[nH]nc(N)c45)cc3)CC2)cc1 | 5.85 | > 150 | 179 | 
2 | Nc1n[nH]c2cc(-c3ccc(C(=O)N4CCN(C(=O)c5ccc(F)cc5)CC4)cc3)ccc12 | 2.34 | 39.1 | 8.6 | 
3 | CN(C)c1ccc(C(=O)NCCNC(=O)c2ccc(-c3ccc4c(N)n[nH]c4c3)cc2)cc1 | 3.45 | 7.52 | 0.29 | 
4 | CN(C)c1ccc(C(=O)N2CCN(C(=O)c3ccc(-c4cccc5[nH]nc(N)c45)cc3)CC2)cc1 | 4.28 | > 150 | 86.1 | 
5 | Nc1n[nH]c2cccc(-c3ccc(C(=O)NCCNC(=O)c4ccc(Br)cc4)cc3)c12 | 31.6 | > 150 | 94.8 | 
6 | Nc1n[nH]c2cccc(-c3ccc(C(=O)N4CCN(C(=O)c5ccc(F)cc5)CC4)cc3)c12 | 17.6 | 102 | 20.9 | 
7 | CN(C)c1ccc(C(=O)N2CCN(C(=O)c3ccc(-c4ccc5c(N)n[nH]c5c4)cc3)CC2)cc1 | 2.54 | 61.2 | 6.23 | 
8 | CN(C)c1ccc(C(=O)NCCNC(=O)c2ccc(-c3cccc4[nH]nc(N)c34)cc2)cc1 | 5.75 | > 150 | 76.8 | 
9 | Cc1ccc(C(=O)N2CCN(C(=O)c3ccc(-c4ccc5c(N)n[nH]c5c4)cc3)CC2)cc1 | 32.2 | 59.3 | 3.72 | 
10 | Nc1n[nH]c2cc(-c3ccc(C(=O)N4CCN(C(=O)c5ccc(Cl)c(C(F)(F)F)c5)CC4)cc3)ccc12 | 1.99 | 4.84 | 5.33 | 
11 | Cc1ccc(C(=O)NCCNC(=O)c2ccc(-c3cccc4[nH]nc(N)c34)cc2)cc1 |  | 5.93 |  | 
12 | Nc1n[nH]c2cccc(-c3ccc(C(=O)N4CCN(C(=O)c5ccc(Br)cc5)CC4)cc3)c12 | 7.12 | 9.25 | 1.5 | 
13 | Cc1ccc(C(=O)NCCNC(=O)c2ccc(-c3ccc4c(N)n[nH]c4c3)cc2)cc1 | 0.38 | 1.45 | 4.3 | 
14 | Nc1n[nH]c2cc(-c3ccc(C(=O)N4CCN(C(=O)c5ccc(Br)cc5)CC4)cc3)ccc12 | 6.28 | 11.3 | 31.9 | 
15 | Nc1n[nH]c2cc(-c3ccc(C(=O)NCCNC(=O)c4ccc(Br)cc4)cc3)ccc12 | 2.16 | 14 | 2.68 | 
16 | Nc1n[nH]c2cccc(-c3ccc(C(=O)NCCNC(=O)c4ccc(Cl)c(C(F)(F)F)c4)cc3)c12 | 0.11 | 17.1 | 20 | 
17 | Nc1n[nH]c2cccc(-c3ccc(C(=O)N4CCN(C(=O)c5ccc(Cl)c(C(F)(F)F)c5)CC4)cc3)c12 | 10.7 | 4.9 | 2.08 | 
18 | Cc1ccc(NC(=O)c2ccc(CN3CCN(C)CC3)cc2)cc1Nc1nccc(-c2cccnc2)n1 [IMATINIB] |  | 4.26 |  | IC50 (K-562R): 90 µM
19 | Nc1n[nH]c2cc(-c3ccc(C(=O)NCCNC(=O)c4ccc(Cl)c(C(F)(F)F)c4)cc3)ccc12 | 0.043 | 1.65 | 0.17 | Activity (HEK293): Non-Toxic; Activity (EA.hy 926): Non-Toxic; IC50 [3]: 34.5 µM; IC50 [4]: 15.1 µM; IC50 (K-562R): 5.42 µM; IC50 [5]: > 100 µM; inhibition [6]: Dose-dependent effect
20 | Nc1n[nH]c2cc(-c3ccc(C(=O)NCCNC(=O)c4ccc(F)cc4)cc3)ccc12 | 2.45 | 13.4 | 61.2 | 
21 | Nc1n[nH]c2cccc(-c3ccc(C(=O)NCCNC(=O)c4ccc(F)cc4)cc3)c12 | 1.35 | 9.49 | 38.5 | 
